Laboratory results taken from ChEMBL document CHEMBL3272298, “Use of adenine nucleotide derivatives to assess the potential of exo-active-site-directed reagents as species- or isozyme-specific enzyme inactivators. 2. Isozyme-specific inactivation of a mammalian enzyme and its significance in the possible design of fetal isozyme targeted antineoplastic agents” (J Med Chem, 1978).
Calls of active or inactive are those of the source. The rule behind the calls is not given here.

How the values were obtained:
[1] = target: Pyruvate kinase PKLR (Rattus norvegicus) (UniProt P12928); assay: Inactivation of Sprague-Dawley rat pyruvate kinase L using PEP as substrate at 5 mM at pH 7 after 8 hrs by spectrophotometric analysis
In short: (§1)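 Electrofocused isozymes, at tenfold (M) or twofold (L, K) assay level, exposed at pH 7.0 and 22 °C to Mg salts of the analogues. Medium: triethanolamine buffer with MgCl2, KCl, NADH, fructose diphosphate and lactate dehydrogenase, no ADP or PEP. Exposure was 8 h at 5 mM, or up to 10 mM for the liver isozyme; M controls were followed to 24 h. Timed aliquots were assayed by the coupled LDH method at 340 nm with 0.373 mM ADP, against controls lacking analogue.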

[2] = target: Pyruvate kinase PKLR (Rattus norvegicus) (UniProt P12928); assay: Activity at Sprague-Dawley rat pyruvate kinase L assessed as initial enzyme reaction velocity at 0.21 mM by spectrophotometric analysis relative to ADP
In short: (§2)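 Isozymes K, L and M from male Sprague-Dawley rat kidney, liver and muscle, partially purified by electrofocusing and dialyzed. Assay in 0.05 M triethanolamine-HCl pH 7.0 with 5 mM MgCl2, 67 mM KCl, 0.56 mM phosphoenolpyruvate, 0.4 mM NADH, 10 μM fructose 1,6-diphosphate, 0.21 mM nucleotide and lactate dehydrogenase. After 5 min preincubation, the nucleotide starts the reaction. Initial rate at 340 nm, 22 °C, expressed relative to ADP (100).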

[3] = Retardation factor of the compound using 1-butanol-acetic acid-water as solvent system by paper chromatography; format: physicochemical; conditions: buffer
[4] = target: Pyruvate kinase PKM (Rattus norvegicus) (UniProt P11980); assay: Inactivation of Sprague-Dawley rat pyruvate kinase M using PEP as substrate at 5 mM at pH 7 after 8 hrs by spectrophotometric analysis; in short: as §1
Rattus norvegicus [5] = species: Rattus norvegicus; assay: Inactivation of Sprague-Dawley rat pyruvate kinase K using PEP as substrate at 5 mM at pH 7 after 8 hrs by spectrophotometric analysis; in short: as §1
[6] = target: Pyruvate kinase PKM (Rattus norvegicus) (UniProt P11980); assay: Activity at Sprague-Dawley rat pyruvate kinase M assessed as initial enzyme reaction velocity at 0.21 mM by spectrophotometric analysis relative to ADP; in short: as §2
[7] = target: Pyruvate kinase PKLR (Rattus norvegicus) (UniProt P12928); assay: Inactivation of Sprague-Dawley rat pyruvate kinase L using PEP as substrate at 10 mM at pH 7 after 8 hrs by spectrophotometric analysis; in short: as §1
Pyruvate kinase PKLR [8] = target: T1, Pyruvate kinase PKLR (Rattus norvegicus, UniProt P12928); assay: Drug metabolism assessed as Sprague-Dawley rat pyruvate kinase L-mediated drug conversion; format: ADME
In short: (§3)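 Each isozyme preparation (K, L, M) incubated with the analogue under inactivation conditions: pH 7.0, 22 °C, triethanolamine buffer with MgCl2 and KCl. Conversion of the analogue to other compounds checked by paper electrophoresis at pH 3.5.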

[9] = target: Pyruvate kinase PKLR (Rattus norvegicus) (UniProt P12928); assay: Inactivation of Sprague-Dawley rat pyruvate kinase L using PEP as substrate at 7 mM pretreated with pyruvate kinase K by spectrophotometric analysis
[10] = target: Pyruvate kinase PKLR (Rattus norvegicus) (UniProt P12928); assay: Inactivation of Sprague-Dawley rat pyruvate kinase L using PEP as substrate at 7 mM pretreated with pyruvate kinase M measured for 4 hrs by spectrophotometric analysis
In short: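 Muscle isozyme first exposed to the analogue (7 mM) under the usual inactivation conditions at 22 °C, then liver isozyme added. Liver isozyme inactivation was followed over 4 h by the LDH-coupled 340 nm assay.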

[11] = target: Pyruvate kinase PKM (Rattus norvegicus) (UniProt P11980); assay: Inactivation of Sprague-Dawley rat pyruvate kinase M using PEP as substrate at 7 mM pretreated at 22 degC for 2 hrs with pyruvate kinase L measured for 3.5 hrs by spectrophotometric analysis
In short: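 Liver isozyme treated with the analogue (7 mM) for 2 h at 22 °C under the usual inactivation conditions, then an approximately equal activity of muscle isozyme added. Muscle activity followed for a further 3.5 h by the LDH-coupled 340 nm assay.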

[12] = target: Pyruvate kinase PKLR (Rattus norvegicus) (UniProt P12928); assay: Inactivation of Sprague-Dawley rat pyruvate kinase L using PEP as substrate at 5 mM at pH 7 after 8 hrs by spectrophotometric analysis in presence of 5 mM ADP
In short: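 Liver isozyme exposed to 5 mM Mg-analogue together with 5 mM ADP for 8 h at 22 °C, pH 7.0, in triethanolamine/MgCl2/KCl medium. Remaining activity was measured in timed aliquots by the LDH-coupled 340 nm assay with 0.373 mM ADP.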

Pyruvate kinase PKLR [13] = target: T1, Pyruvate kinase PKLR; assay: Binding affinity to Sprague-Dawley rat pyruvate kinase L assessed as apprent enzyme-inhibitor dissociation constant using PEP as substrate by spectrophotometric analysis; conditions: read-out: Kd(app)
In short: (§4)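 Liver isozyme incubated at 22 °C with Mg salt of the analogue at 3.0–10.0 mM in triethanolamine buffer with MgCl2, KCl, NADH, fructose diphosphate and lactate dehydrogenase, without ADP or PEP. Aliquots taken over time and assayed at 340 nm with 0.373 mM ADP. Pseudo-first-order inactivation half-times were derived, with t1/2 extrapolated to infinite inhibitor level, and apparent K from the rate-saturation analysis.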

Rattus norvegicus [14] = species: Rattus norvegicus; assay: Activity at Sprague-Dawley rat pyruvate kinase K assessed as initial enzyme reaction velocity at 0.21 mM by spectrophotometric analysis relative to ADP; in short: as §2
Rattus norvegicus [15] = species: Rattus norvegicus; assay: Inactivation of Sprague-Dawley rat pyruvate kinase K using PEP as substrate at 7 mM pretreated with pyruvate kinase L by spectrophotometric analysis
[16] = Drug metabolism assessed as Sprague-Dawley rat pyruvate kinase K-mediated drug conversion; format: ADME; in short: as §3
[17] = target: Pyruvate kinase PKLR (Rattus norvegicus) (UniProt P12928); assay: Half life for inactivation of Sprague-Dawley rat pyruvate kinase L using PEP as substrate by spectrophotometric analysis; in short: as §4
Pyruvate kinase PKM = Pyruvate kinase PKM (Rattus norvegicus, UniProt P11980); assay: Drug metabolism assessed as Sprague-Dawley rat pyruvate kinase M-mediated drug conversion; format: ADME; in short: as §3
Chain of Pyruvate kinase PKM (P11980 whole entry): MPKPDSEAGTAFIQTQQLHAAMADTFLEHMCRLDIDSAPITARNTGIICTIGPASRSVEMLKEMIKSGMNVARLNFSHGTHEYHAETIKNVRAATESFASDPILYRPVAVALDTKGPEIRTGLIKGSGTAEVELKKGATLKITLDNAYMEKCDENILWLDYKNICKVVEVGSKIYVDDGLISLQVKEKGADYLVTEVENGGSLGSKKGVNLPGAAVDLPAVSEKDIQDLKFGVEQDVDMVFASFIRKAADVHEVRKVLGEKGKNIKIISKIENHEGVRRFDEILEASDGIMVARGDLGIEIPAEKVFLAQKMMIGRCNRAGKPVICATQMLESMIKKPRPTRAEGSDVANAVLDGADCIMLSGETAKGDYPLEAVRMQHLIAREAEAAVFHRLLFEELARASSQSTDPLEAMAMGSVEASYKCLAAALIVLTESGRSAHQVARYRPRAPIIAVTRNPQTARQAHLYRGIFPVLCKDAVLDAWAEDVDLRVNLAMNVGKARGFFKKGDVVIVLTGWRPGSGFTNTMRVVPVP

Chain of Pyruvate kinase PKLR (Rattus norvegicus) (P12928 whole entry): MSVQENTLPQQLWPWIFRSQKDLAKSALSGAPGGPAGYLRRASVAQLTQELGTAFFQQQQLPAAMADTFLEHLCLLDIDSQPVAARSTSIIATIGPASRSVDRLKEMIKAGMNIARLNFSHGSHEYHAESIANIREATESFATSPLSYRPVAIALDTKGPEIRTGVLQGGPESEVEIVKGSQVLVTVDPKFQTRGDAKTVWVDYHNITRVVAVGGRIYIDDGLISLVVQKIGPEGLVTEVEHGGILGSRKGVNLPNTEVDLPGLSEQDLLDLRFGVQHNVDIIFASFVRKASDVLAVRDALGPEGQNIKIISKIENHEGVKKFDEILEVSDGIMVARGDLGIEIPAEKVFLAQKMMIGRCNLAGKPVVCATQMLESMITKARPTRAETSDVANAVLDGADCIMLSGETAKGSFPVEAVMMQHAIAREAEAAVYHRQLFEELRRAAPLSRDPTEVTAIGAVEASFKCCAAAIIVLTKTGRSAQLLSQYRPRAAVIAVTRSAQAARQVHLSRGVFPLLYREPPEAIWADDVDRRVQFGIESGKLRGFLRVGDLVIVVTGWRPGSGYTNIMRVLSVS
Chain of Pyruvate kinase PKM (Rattus norvegicus) (P11980 whole entry): as the sequence (P11980 whole entry) above
T1 sequence (P12928 whole entry): as the sequence (P12928 whole entry) above

inhibition [1] | Activity [2] [%] | Rf [3] | inhibition [4] | inhibition (Rattus norvegicus [5]) | Activity [6] [%] | SMILES | also measured
inactive | 9 |  |  |  |  | CC(=O)NCCCCCCCCNc1ncnc2c1ncn2[C@@H]1O[C@H](COP(=O)(O)OP(=O)(O)O)[C@@H](O)[C@H]1O | 
inactive |  | 0.53 | inactive | inactive |  | O=C(CI)NCCNc1ncnc2c1ncn2[C@@H]1O[C@H](COP(=O)(O)OP(=O)(O)O)[C@@H](O)[C@H]1O | 
inactive |  | 0.55 | inactive | inactive |  | O=C(CI)NCCCNc1ncnc2c1ncn2[C@@H]1O[C@H](COP(=O)(O)OP(=O)(O)O)[C@@H](O)[C@H]1O | 
inactive |  | 0.58 | inactive | inactive |  | O=C(CI)NCCCCNc1ncnc2c1ncn2[C@@H]1O[C@H](COP(=O)(O)OP(=O)(O)O)[C@@H](O)[C@H]1O | 
inactive | 9 | 0.65 | inactive | inactive | 19 | O=C(CI)NCCCCCCNc1ncnc2c1ncn2[C@@H]1O[C@H](COP(=O)(O)OP(=O)(O)O)[C@@H](O)[C@H]1O | 
 |  |  |  |  |  | O=C(CI)NCCCCCCCCNc1ncnc2c1ncn2[C@@H]1O[C@H](COP(=O)(O)O)[C@@H](O)[C@H]1O | inhibition [7]: inactive
inactive | 8 | 0.6 | inactive | inactive | 7 | O=C(CI)NCCCCCNc1ncnc2c1ncn2[C@@H]1O[C@H](COP(=O)(O)OP(=O)(O)O)[C@@H](O)[C@H]1O | 
inactive |  |  |  |  |  | O=C(CI)NCCCCCCCCNc1ncnc2c1ncn2[C@@H]1O[C@H](COP(=O)(O)OP(=O)(O)OP(=O)(O)O)[C@@H](O)[C@H]1O | 
80% | 13 | 0.71 |  | inactive | 54 | O=C(CI)NCCCCCCCCNc1ncnc2c1ncn2[C@@H]1O[C@H](COP(=O)(O)OP(=O)(O)O)[C@@H](O)[C@H]1O | Drug metabolism (Pyruvate kinase PKLR [8]): metabolite_notdetected; inhibition [9]: Active; inhibition [10]: Active; inhibition [11]: inactive; inhibition [12]: inactive; Kd (Pyruvate kinase PKLR [13]): 36 mM; Activity (Rattus norvegicus [14]): 21%; inhibition (Rattus norvegicus [15]): inactive; Drug metabolism [16]: metabolite_notdetected; T1/2 [17]: 23 min; Drug metabolism (Pyruvate kinase PKM): metabolite_notdetected
inactive | 12 | 0.68 | inactive | inactive | 25 | O=C(CI)NCCCCCCCNc1ncnc2c1ncn2[C@@H]1O[C@H](COP(=O)(O)OP(=O)(O)O)[C@@H](O)[C@H]1O | 
